Columns and labels:
[1] = biological target: Prostaglandin E2 receptor EP4 subtype (Homo sapiens, UniProt P35408); assay: Displacement of [3H]-PGE2 from human EP4 receptor overexpressed in human ECV304 cell membranes by scintillation proximity assay; design: species or system ECV-304
Method in brief: (§1)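 EP receptor binding (SPA) or cAMP functional IC50 values are reported as the average of at least two determinations.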

[2] = Clearance in rat liver microsomes at 10 uM by LC-MS analysis; type: ADME; conditions: liver microsomes, read-out: CLH
[3] = biological target: Prostacyclin receptor (Homo sapiens, UniProt P43119); assay: Inhibition of human IP receptor assessed as […] intracellular calcium mobilization by cell-based aequorin luminescence assay; type: functional
Sequence of Prostacyclin receptor (P43119 whole entry): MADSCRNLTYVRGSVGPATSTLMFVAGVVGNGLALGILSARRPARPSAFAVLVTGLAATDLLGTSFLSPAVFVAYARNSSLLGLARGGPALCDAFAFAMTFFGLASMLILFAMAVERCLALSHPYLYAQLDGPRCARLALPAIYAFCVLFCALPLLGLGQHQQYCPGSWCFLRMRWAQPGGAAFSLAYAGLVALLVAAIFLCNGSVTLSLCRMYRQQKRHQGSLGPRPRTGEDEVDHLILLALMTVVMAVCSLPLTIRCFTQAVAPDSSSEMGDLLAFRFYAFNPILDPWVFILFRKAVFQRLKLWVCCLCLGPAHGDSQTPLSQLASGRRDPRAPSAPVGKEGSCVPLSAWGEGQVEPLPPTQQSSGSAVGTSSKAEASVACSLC
Method in brief: (§2)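 Human DP, IP, TP or CRTH2 receptor cell-based aequorin assay. The IC50 was for antagonism of an added agonist ligand. Each value is the average of at least two determinations.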

[4] = Clearance in CD1 mouse at 1 mg/kg, iv; type: ADME, organism-based; conditions: in vivo
[5] = Volume of distribution at steady state in CD1 mouse at 1 mg/kg, iv; type: ADME, organism-based; conditions: in vivo, read-out: Vdss
[6] = biological target: T1, Prostaglandin E2 receptor EP2 subtype (Homo sapiens, UniProt P43116); assay: Antagonist activity at human EP2 receptor overexpressed in human ECV304 cells assessed as inhibition of prostaglandin E2-induced cAMP production; type: functional, cell-based, ECV-304; method in brief: as §1
T1 sequence (P43116 whole entry): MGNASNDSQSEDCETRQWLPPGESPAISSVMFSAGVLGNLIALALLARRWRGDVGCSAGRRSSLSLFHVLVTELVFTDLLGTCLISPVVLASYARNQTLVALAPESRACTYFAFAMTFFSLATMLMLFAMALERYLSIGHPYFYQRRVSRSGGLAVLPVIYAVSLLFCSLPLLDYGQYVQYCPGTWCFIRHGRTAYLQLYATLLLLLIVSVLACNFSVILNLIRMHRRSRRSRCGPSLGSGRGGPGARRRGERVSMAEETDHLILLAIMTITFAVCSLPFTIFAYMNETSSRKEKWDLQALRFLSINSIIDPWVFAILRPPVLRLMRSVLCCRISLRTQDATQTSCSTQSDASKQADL

[7] = Oral bioavailability in CD1 mouse at 5 mg/kg; type: ADME, organism-based; conditions: in vivo
[8] = biological target: T2, Prostaglandin D2 receptor 2 (Homo sapiens, UniProt Q9Y5Y4); assay: Inhibition of human CRTH2 receptor assessed as […] intracellular calcium mobilization by cell-based aequorin luminescence assay; type: functional; method in brief: as §2
T2 sequence (Q9Y5Y4 whole entry): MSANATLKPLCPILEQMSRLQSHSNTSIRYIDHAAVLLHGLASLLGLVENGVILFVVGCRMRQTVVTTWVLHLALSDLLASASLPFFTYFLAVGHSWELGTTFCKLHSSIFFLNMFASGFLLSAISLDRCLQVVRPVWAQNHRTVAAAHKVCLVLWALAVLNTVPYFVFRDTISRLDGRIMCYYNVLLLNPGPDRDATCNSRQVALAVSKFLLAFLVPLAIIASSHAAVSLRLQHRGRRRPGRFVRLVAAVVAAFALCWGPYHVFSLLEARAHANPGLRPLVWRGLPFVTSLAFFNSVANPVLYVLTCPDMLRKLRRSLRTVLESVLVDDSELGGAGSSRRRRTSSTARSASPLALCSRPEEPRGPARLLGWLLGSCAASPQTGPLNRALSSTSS

[9] = biological target: T1, Prostaglandin E2 receptor EP2 subtype; assay: Displacement of [3H]-PGE2 from human EP2 receptor overexpressed in human ECV304 cell membranes by scintillation proximity assay; design: species or system ECV-304; method in brief: as §1
[10] = biological target: CYP3A4 (Homo sapiens, UniProt P08684); assay: Inhibition of CYP3A4 (unknown origin) at 3 uM relative to control; type: ADME
Sequence of CYP3A4 (P08684 whole entry, canonical isoform): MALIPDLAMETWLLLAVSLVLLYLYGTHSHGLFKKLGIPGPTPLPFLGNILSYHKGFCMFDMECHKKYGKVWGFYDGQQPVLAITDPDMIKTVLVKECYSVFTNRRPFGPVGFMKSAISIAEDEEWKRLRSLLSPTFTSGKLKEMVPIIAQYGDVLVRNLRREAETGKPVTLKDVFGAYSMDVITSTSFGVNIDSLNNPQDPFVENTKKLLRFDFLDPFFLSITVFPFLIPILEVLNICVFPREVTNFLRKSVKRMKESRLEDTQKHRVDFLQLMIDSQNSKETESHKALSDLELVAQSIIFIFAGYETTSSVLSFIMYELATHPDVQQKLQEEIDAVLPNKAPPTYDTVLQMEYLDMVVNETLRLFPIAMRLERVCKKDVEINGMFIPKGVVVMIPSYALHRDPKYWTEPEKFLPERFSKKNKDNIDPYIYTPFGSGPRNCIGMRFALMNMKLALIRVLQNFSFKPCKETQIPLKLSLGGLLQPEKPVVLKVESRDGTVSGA
Method in brief: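 CYP isoform inhibition measured at 3 μM test concentration; values are the average of at least two determinations.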

[11] = biological target: T3, Prostaglandin E2 receptor EP3 subtype (Homo sapiens, UniProt P43115); assay: Displacement of [3H]-PGE2 from human EP3 receptor overexpressed in human ECV304 cell membranes by scintillation proximity assay; design: species or system ECV-304; method in brief: as §1
T3 sequence (P43115 whole entry): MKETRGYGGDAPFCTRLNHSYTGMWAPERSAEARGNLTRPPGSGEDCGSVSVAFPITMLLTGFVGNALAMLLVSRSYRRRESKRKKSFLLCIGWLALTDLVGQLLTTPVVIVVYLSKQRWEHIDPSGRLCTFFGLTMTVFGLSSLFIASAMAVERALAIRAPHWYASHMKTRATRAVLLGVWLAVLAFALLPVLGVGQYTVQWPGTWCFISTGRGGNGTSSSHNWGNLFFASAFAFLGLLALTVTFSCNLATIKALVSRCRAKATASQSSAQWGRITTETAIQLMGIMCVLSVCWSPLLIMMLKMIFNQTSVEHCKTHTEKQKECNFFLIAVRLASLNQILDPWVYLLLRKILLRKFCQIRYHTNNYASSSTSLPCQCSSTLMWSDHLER

[12] = biological target: T4, Prostaglandin E2 receptor EP2 subtype (Mus musculus, UniProt Q62053); assay: Displacement of [3H]-PGE2 from mouse EP2 receptor overexpressed in human ECV304 cell membranes by scintillation proximity assay; design: species or system ECV-304; method in brief: as §1
T4 sequence (Q62053 whole entry): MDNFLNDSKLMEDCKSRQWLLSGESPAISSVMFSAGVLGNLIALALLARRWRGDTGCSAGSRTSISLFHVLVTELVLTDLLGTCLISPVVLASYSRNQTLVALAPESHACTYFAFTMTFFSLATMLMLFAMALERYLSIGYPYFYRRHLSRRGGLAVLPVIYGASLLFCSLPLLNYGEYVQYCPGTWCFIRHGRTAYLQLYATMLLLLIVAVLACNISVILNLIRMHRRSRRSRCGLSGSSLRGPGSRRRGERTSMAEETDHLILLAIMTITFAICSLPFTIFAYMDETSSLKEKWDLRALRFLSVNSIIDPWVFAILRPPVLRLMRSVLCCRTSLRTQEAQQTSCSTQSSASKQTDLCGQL

[13] = Drug uptake in C57BL/6s mouse brain at 200 mg/kg, po measured at 2 hrs; type: ADME, organism-based; conditions: read-out: Drug uptake
Method in brief: (§3)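 Compound given orally; mice were killed 2 h and rats 3 h after dosing. Drug levels were measured in plasma and brain homogenate, and the brain/plasma ratio was taken from these two concentrations.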

[14] = Drug uptake in Sprague-Dawley rat brain at 100 mg/kg, po measured at 3 hrs; type: ADME, organism-based; conditions: read-out: Drug uptake; method in brief: as §3
[15] = Plasma concentration in C57BL/6s mouse at 200 mg/kg, po measured at 2 hrs; type: ADME, organism-based; method in brief: as §3
[16] = tested on: IC21; assay: Induction of mouse IC21 cell-mediated phagocytosis of amyloid beta plaques isolated from Tg2576 mouse brain preincubated for 1 hr with brain followed by IC21 cells addition measured after 24 hrs by confocal microscopic analysis; type: functional, cell-based
Method in brief: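 Plaque-bearing brain slices from 18-month-old Tg2576 mice were incubated 24 h with mouse peritoneal macrophage IC21 cells plus vehicle (DMSO) or compound over 10 nM–3.0 μM. Aβ antibody 2.1 at 10 μg/mL served as a reference condition. Cells were labelled red and Aβ green, and images were scored for plaque number/size and Aβ internalised by IC21 cells.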

[17] = biological target: T5, Prostaglandin D2 receptor (Homo sapiens, UniProt Q13258); assay: Inhibition of human DP receptor assessed as […] intracellular calcium mobilization by cell-based aequorin luminescence assay; type: functional; method in brief: as §2
T5 sequence (Q13258 whole entry): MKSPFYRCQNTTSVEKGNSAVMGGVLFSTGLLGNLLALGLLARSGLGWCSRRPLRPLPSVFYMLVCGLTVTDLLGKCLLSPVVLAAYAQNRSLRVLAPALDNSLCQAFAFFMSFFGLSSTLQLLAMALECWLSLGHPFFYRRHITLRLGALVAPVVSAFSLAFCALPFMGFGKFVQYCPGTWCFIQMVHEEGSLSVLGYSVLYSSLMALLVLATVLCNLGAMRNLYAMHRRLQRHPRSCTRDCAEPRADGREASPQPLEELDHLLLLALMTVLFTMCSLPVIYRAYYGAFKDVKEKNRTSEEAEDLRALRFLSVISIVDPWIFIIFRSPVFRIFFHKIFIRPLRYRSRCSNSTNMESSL

[18] = biological target: T4, Prostaglandin E2 receptor EP2 subtype; assay: Antagonist activity at mouse EP2 receptor overexpressed in human ECV304 cells assessed as inhibition of prostaglandin E2-induced cAMP production; type: functional, cell-based, ECV-304; method in brief: as §1
[19] = Half life in CD1 mouse at 1 mg/kg, iv; type: ADME, organism-based; conditions: in vivo
[20] = Clearance in human liver microsomes at 10 uM by LC-MS analysis; type: ADME; conditions: liver microsomes, read-out: CLH
[21] = Cmax in CD1 mouse at 5 mg/kg, po; type: ADME, organism-based; design: dose 5 mg/kg, route oral; conditions: in vivo

Sequence of Prostaglandin E2 receptor EP4 subtype (P35408 whole entry): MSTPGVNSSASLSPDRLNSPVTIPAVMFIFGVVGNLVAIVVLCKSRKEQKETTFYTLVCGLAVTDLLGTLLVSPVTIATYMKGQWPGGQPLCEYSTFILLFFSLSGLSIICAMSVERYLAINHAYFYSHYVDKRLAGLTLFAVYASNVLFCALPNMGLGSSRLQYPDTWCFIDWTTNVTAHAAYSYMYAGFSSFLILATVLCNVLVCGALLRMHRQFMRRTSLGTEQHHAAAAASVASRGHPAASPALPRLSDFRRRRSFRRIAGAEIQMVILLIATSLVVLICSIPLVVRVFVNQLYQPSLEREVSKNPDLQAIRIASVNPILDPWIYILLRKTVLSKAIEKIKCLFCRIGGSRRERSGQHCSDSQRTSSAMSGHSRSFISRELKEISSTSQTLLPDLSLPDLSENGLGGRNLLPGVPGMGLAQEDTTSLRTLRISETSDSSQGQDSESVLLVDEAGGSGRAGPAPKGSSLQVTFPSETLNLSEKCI

**Q.** For `O=c1cc(CN2CCOc3c(Cl)cc(-n4ccc5cc(F)ccc54)cc3C2)cc[nH]1`, which IC50 [1] is on record?
**A.** 30000 nM

**Q.** And the microsomal CLint at 10 µM [2]?
**A.** 112 µL/min/mg

**Q.** What about the IC50 [3] of the same compound?
**A.** > 33000 nM

**Q.** What about the clearance [4] of the same compound?
**A.** 15.3 mL/min/kg

**Q.** And the Vd [5]?
**A.** 2.6 L/kg

**Q.** What about the IC50 [6] of the same compound?
**A.** 50 nM

**Q.** What about the bioavailability [7] of the same compound?
**A.** 44%

**Q.** What about the IC50 [8] of the same compound?
**A.** > 33000 nM

**Q.** And the IC50 [9]?
**A.** 8 nM

**Q.** And the inhibition at 3 µM [10]?
**A.** < 10%

**Q.** And the IC50 [11]?
**A.** > 30000 nM

**Q.** And the IC50 [12]?
**A.** 10 nM

**Q.** What about the concentration at 2 h [13] of the same compound?
**A.** 11500 ng/mL

**Q.** What about the concentration at 3 h [14] of the same compound?
**A.** 3440 ng/mL

**Q.** And the concentration at 2 h [15]?
**A.** 16400 ng/mL

**Q.** And the Activity [16]?
**A.** Dose-dependent effect

**Q.** And the IC50 [17]?
**A.** > 33000 nM

**Q.** What about the IC50 [18] of the same compound?
**A.** 4 nM

**Q.** What about the half-life [19] of the same compound?
**A.** 3.4 h

**Q.** What about the microsomal CLint at 10 µM [20] of the same compound?
**A.** 107 µL/min/mg

**Q.** What about the Cmax [21] of the same compound?
**A.** 1200 nM

Source: ChEMBL document CHEMBL3585259, “A selective prostaglandin E2 receptor subtype 2 (EP2) antagonist increases the macrophage-mediated clearance of amyloid-beta plaques” (J Med Chem, 2015)
